Screening data as filed in PubChem BioAssay.
SR-BI uptake up: enhances SR-BI lipid uptake from DiI-HDL. CHO ldlA[mSR-BI] cells, DiI-HDL uptake fluorescence, 3 h; 100 = double the neutral-control signal. activation, % at 12.5 µM. hit rate 0.096% among 320,000. AID 504775;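 active = mean replicate activation of at least 60% and every replicate at or above 60%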;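 also: 0% = median plate neutral-control signal and 100% = twice that signal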
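System: LDL receptor-deficient CHO ldlA cells overexpressing murine SR-BI | Timing: 3 h uptake period with compound, 37 °C | Medium: HEPES-buffered (25 mM, pH 7.4) F12 plus 0.5% BSA | Dosing: Single-point compound dose | Signal: Bottom-read fluorescence, 550/595 nm | Read-out: Retained DiI signal reflecting DiI-HDL uptake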
Hep lipid drop: modulators of hepatic lipid droplet formation | AML12 mouse hepatocytes, oleate lipid droplets, BODIPY imaging | inhibition, % at 6.5 µM | hit rate 0.4% among 240,000 | AID 1656;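 active = lipid droplet intensity inhibited by at least 50%, with more than 500 cells counted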
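Material: mouse AML12 hepatocyte cell line, fixed after treatment; Timing: compound with oleate, overnight; Technique: high-content imaging of BODIPY-stained droplets and DAPI nuclei; Probe or stimulus: oleate, 100 µM final; Dosing: compound at 6.5 µM only.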
NOD2 RIPK2 PPI: NOD2-RIPK2 protein interaction inhibition. O43353. CHO BLA complementation NOD2-RIPK2, CCF4 ratio. inhibition, % at 4.98 µM. hit rate 0.38% among 360,000. AID 624267; in the data active = inhibition above about 21%;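 also: 0% = vehicle only and 100% = reference blocker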
Target sequence (O43353 whole entry, looked up): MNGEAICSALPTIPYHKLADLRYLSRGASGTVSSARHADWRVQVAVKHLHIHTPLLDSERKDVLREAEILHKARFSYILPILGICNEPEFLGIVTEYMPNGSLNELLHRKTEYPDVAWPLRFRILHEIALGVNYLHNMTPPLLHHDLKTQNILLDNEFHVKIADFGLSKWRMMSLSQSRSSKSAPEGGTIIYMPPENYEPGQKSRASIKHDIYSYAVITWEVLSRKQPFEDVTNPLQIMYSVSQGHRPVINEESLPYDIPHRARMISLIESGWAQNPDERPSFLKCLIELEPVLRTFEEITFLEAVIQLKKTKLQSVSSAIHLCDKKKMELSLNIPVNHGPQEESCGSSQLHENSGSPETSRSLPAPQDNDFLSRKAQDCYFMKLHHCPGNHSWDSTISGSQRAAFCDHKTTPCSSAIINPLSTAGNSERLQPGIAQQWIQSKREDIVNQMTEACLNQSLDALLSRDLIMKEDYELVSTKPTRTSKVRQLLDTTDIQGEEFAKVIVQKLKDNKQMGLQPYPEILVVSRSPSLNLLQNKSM
SR-BI HDL uptake: blocks mouse SR-BI lipid uptake from DiI-HDL. hit rate 0.96% among 320,000. Q61009. ldlA[mSR-BI] CHO cells, DiI-HDL uptake fluorescence, 3 h. inhibition, % at 12.5 µM;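 active = mean replicate inhibition of at least 70% and a set share of replicates each scoring 70 or more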;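 also: 0% = median of neutral control wells and 100% = median of positive control wells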
TLR4-MyD88 BLA: TLR4-MyD88 interaction inhibition in cells; inhibition, % at 8.4 µM; hit rate 0.18% among 200,000; O00206+Q99836; HeLa CL3-4 TLR4/MyD88 BLA complementation, FRET ratio; in the data active = inhibition above about 25%;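 also: 0% = vehicle and 100% = reference inhibitor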
TLR9-MyD88 block: blocks human TLR9 binding to MyD88 | hit rate 0.21% among 340,000 | CHO BLA complementation TLR9-MyD88, CCF4 FRET ratio | inhibition, % at 4.98 µM | Q9NR96+Q99836;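 active = inhibition above the mean over all tested compounds plus 3 SD, cut at about 21% in these data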;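 also: 0% = DMSO only wells and 100% = clavulanate BLA inhibitor control wells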
NOD2 RIPK2 conf: confirmation of human NOD2-RIPK2 interaction inhibitors. CHO cells, NOD2-RIPK2 BLA complementation, CCF4 FRET. shares compounds with NOD2 RIPK2 PPI. inhibition, % at 4.98 µM. hit rate 70% among 1,200. AID 624370;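 active = mean inhibition across replicates above a set limit taken from the earlier primary screen, cut at about 21% in these data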;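 also: 0% = DMSO-only wells and the high end = clavulanate BLA-blocked wells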
BLA counter: hits BLA reporter in NOD2-RIPK2 inhibitor counterscreen; shares compounds with NOD2 RIPK2 PPI; inhibition, % at 4.98 µM; hit rate 57% among 1,200; CHO BLA reporter, CCF4 FRET ratio;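 active = mean inhibition above the low-control mean inhibition plus three low-control SD, cut at about 11% in these data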;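 also: 0% = DMSO only wells and 100% = clavulanate high control wells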
An asterisk follows results filed as active; . = no result shown. Sampled rows, rich in hits. Any-hit rate of the full collection: about 1.6%.

SMILES	SR-BI uptake up	Hep lipid drop	NOD2 RIPK2 PPI	SR-BI HDL uptake	TLR4-MyD88 BLA	TLR9-MyD88 block	NOD2 RIPK2 conf	BLA counter
Cc1ccc(SC(C)C(=O)Nc2ccccc2-c2ccccc2)cc1 (stereo unspecified)	-11	-30	43*	11	-10	-6	3	-3
c1coc(CN(Cc2cccs2)Cc2nnnn2C2CCCCC2)c1	1	19	-1	-1	-5	-2	.	.
COc1ccc(N2CCN(Cc3nc4c(c(=O)n(C)c(=O)n4C)n3CCc3ccccc3)CC2)cc1	15	-1	-1	-15	11	7	.	.
CC(C)(C)NC(=O)C(c1ccnc2ccccc12)n1c(=O)c(-c2cc3ccccc3[nH]2)nc2ccccc21 (stereo unspecified)	.	.	49*	.	.	.	46*	65*
COc1ccc(C(=O)NNC(=O)c2cc3ccccc3cc2O)cc1	-115	.	31*	115*	.	10	5	8
Nc1ccccc1C#Cc1ccc([N+](=O)[O-])cc1	-8	.	26*	8	.	18	4	19*
Cc1cc(C)n(S(=O)(=O)c2ccccc2[N+](=O)[O-])n1	-3	2	-14	3	.	-1	.	.
Cc1cc(NC(=O)CSc2nc3cc(C(=O)NCCCOC(C)C)ccc3c(=O)n2Cc2ccco2)no1	-39	-8	30*	39	2	-5	-4	-1
CC(C)(C)NC(=O)C(c1ccccc1F)n1c(=O)c(-c2ccco2)nc2ccccc21 (stereo unspecified)	.	.	-13	.	.	.	.	.
Clc1nc(Cl)c2ncn(-c3ccccc3)c2n1	12	.	22*	-12	.	5	41*	11*
CCC(C)(C)n1nnnc1C(C(C)C)N(Cc1ccco1)Cc1cc2cc3c(cc2[nH]c1=O)OCO3 (stereo unspecified)	14	.	44*	-14	10	15	5	-2
Cc1nn(-c2ccccc2)c(C)c1/C=N/NC(=O)c1cc(O)cc(O)c1	-36	18	-8	36	.	4	.	.
CCN(CC)Cc1c(O)ccc2cc(-c3nc4ccccc4n3C)c(=O)oc12	.	5	29*	.	.	-2	35*	56*
COc1ccc(-c2cc(C(F)(F)F)nc(S(C)(=O)=O)n2)cc1	10	5	33*	-10	15	17	42*	2
CCCn1nnc(NC(=O)/C=C/c2ccc(C(C)C)cc2)n1	12	10	5	-12	.	6	.	.
COc1ccc2[nH]cc(/C=C/C(=O)c3ccccc3)c2c1	-27	8	27*	27	.	12	21*	32*
COc1ccc(-n2sc3ccc(F)cc3c2=O)cc1	15	.	40*	-15	.	16	40*	2
CCN(CC)S(=O)(=O)c1ccc(N/N=C/c2ccc(O)cc2)nc1	-28	23	40*	28	-6	-8	2	3
COc1ccc(CS(=O)(=O)c2ncn[nH]2)cc1	12	.	-1	-12	.	-5	.	.
COc1cc(C(=O)NC(C)Cc2ccccn2)ccc1OC1CCN(C(C)=O)CC1 (stereo unspecified)	13	-1	-7	-13	.	-6	.	.
Cc1ccc(S(=O)(=O)N2CCC(C(=O)OC(C)C(=O)NC3CCCCC3C)CC2)cc1 (stereo unspecified)	14	.	-6	-14	.	-8	.	.
CC(=O)c1ccc(N=Nc2ccc(N(C)C)cc2)cc1	-13	16	-1	13	11	-10	.	.
COc1ccc(N2CCN(CNC(=O)c3ccccc3)CC2)cc1	9	-2	-9	-9	.	8	.	.
O=C(Nc1ccon1)c1csc2ccccc12	-1	1	-15	1	-1	2	.	.
Cc1cc(C(=O)Nc2ccc(Br)cc2)cs1	-19	-2	2	19	.	-2	.	.
SMILES	SR-BI uptake up	Hep lipid drop	NOD2 RIPK2 PPI	SR-BI HDL uptake	TLR4-MyD88 BLA	TLR9-MyD88 block	NOD2 RIPK2 conf	BLA counter
COCCCNC(=O)Cn1cnc2sc(C)c(S(=O)(=O)N3CC(C)CC(C)C3)c2c1=O (stereo unspecified)	10	-14	-1	-10	.	-2	.	.
COc1ccc(C)c2sc(N(CCCN(C)C)C(=O)c3ccc(S(=O)(=O)N4CCc5ccccc5C4)cc3)nc12	16	.	24*	-16	.	11	44*	16*
O=c1cnn(Cc2ccc(F)cc2)c2ccccc12	.	.	1	.	.	10	.	.
COc1cc(NC(=O)Cn2nc(C(F)(F)F)c3c2CCCC3)cc(OC)c1OC	-15	-1	6	15	4	-4	.	.
O=C(O)c1cccc(NC(=O)c2cc(S(=O)(=O)N3CCOCC3)cs2)c1	10	0	-4	-10	-2	1	.	.
CC(C)(C)NCC(=Cc1ccccc1)C(=O)c1ccccc1	-9	.	27*	9	.	-2	24*	3
CCc1nc2c(OCc3cc(Cl)cc(Cl)c3)cccn2c1N(C)C(=O)c1cccc(OC)c1	.	.	1	.	.	.	.	.
Cn1c(=O)c2c(ncn2CC(=O)OCC(=O)Nc2ccccc2)n(C)c1=O	-6	14	-3	6	-3	1	.	.
NC(CCc1ccccc1)c1csc(Nc2nncc3ccccc23)n1 (stereo unspecified)	.	.	24*	.	.	.	8	8
O=C(c1ccccc1Cl)N(Cc1ccc(Br)cc1)N1C(=O)CCC1=O	.	-29	23*	.	-10	-2	0	-2
Cc1nn(-c2ccccc2)c2c1P(=O)(O)/C(=C1\N(C)c3ccccc3C1(C)C)C=N2	24	.	24*	-24	17	8	16	19*
CCOc1ccc(NC(=O)C2CCCN2S(=O)(=O)c2ccc3c(c2)C(C)(C)C(=O)N3C)cc1 (stereo unspecified)	-34	8	-2	34	.	10	.	.
Cc1cc(NC(=O)CCCS(=O)(=O)c2nc(-c3cccs3)cc(C(F)(F)F)n2)no1	-27	.	68*	27	23	20	43*	15*
CCOc1ccc(C(=O)Nc2ccc(N3CCN(C)CC3)cc2)cc1[N+](=O)[O-]	-48	-1	4	48	-9	-2	.	.
C=CCOc1ccc(/C=C/C(=O)OCC(=O)N(C)CC(=O)Nc2ccc(F)cc2)cc1	-41	.	4	41	.	2	.	.
Cc1c2cnn(CC(=O)Nc3c(F)c(F)cc(F)c3F)c(=O)c2c(C)n1Cc1ccccc1F	-5	0	24*	5	17	-4	10	-1
Cc1nn(Cc2ccccc2Cl)c(C)c1NC(=O)c1ccn(C)n1	20	-5	1	-20	14	-3	.	.
COCC(=O)N1CCC2CC1c1cc(Cl)ccc12 (stereo unspecified)	16	.	-16	-16	.	-4	.	.
COC(=O)c1ccc2c(c1)C(C)(C)C(/C=C/c1ccc(OC)c(OC)c1OC)=[N+]2C	-105	.	26*	105*	15	2	88*	6
COc1ccc(C(=O)NC(=S)Nc2cc3oc4ccccc4c3cc2OC)cc1	-32	-1	1	32	3	-1	.	.
